In ChEMBL document CHEMBL1156039, “Nonpeptide urotensin-II receptor antagonists: a new ligand class based on piperazino-phthalimide and piperazino-isoindolinone subunits” (J Med Chem, 2009):
The source made the active and inactive calls. The calls are words filed in the database; no cut-off is given here.

How the values were obtained:
[1] = biological target: T1, Urotensin-2 receptor (Homo sapiens, UniProt Q9UKP6); experiment: Displacement of [125I]urotensin 2 from urotensin 2 receptor in human RMS13 cells by scintillation proximity assay; format: cell-based
T1 sequence (Q9UKP6 whole entry): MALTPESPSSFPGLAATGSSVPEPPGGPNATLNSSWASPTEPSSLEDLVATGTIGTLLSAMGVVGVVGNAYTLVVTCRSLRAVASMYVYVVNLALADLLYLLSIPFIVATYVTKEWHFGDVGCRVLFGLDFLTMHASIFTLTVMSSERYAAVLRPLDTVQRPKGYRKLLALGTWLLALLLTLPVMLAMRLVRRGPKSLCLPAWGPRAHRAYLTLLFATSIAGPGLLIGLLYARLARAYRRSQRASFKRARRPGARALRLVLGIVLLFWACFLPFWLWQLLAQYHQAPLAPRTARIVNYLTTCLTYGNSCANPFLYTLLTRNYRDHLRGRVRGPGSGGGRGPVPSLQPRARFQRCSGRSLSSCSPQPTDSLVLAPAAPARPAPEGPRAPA

[2] = biological target: T2, Urotensin-2 receptor (Rattus norvegicus, UniProt P49684); experiment: Antagonist activity at rat urotensin 2 receptor expressed in CHOK1 cells assessed as inhibition of urotensin 2-induced intracellular calcium mobilization after 1 hr by FLIPR assay; format: functional, cell-based, CHO-K1; details: in the assay text read “after 10 min” for “after 1 hr”
T2 sequence (P49684 whole entry): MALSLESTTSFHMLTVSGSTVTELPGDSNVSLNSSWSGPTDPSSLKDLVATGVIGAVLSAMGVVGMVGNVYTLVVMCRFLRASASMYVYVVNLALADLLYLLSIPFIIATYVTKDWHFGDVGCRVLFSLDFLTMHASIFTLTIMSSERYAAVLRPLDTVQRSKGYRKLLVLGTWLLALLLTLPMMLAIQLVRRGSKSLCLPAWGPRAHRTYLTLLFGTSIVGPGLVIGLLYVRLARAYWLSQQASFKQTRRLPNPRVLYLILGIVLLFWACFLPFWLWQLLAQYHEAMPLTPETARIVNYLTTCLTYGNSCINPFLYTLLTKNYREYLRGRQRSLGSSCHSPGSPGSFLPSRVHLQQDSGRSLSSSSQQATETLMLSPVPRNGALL
Method in brief: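 Stable CHO-K1 line expressing rat UT, selected with G418 and seeded 24 h ahead. Cells loaded with calcium dye for 1 h at 37 °C in HBSS/20 mM HEPES/0.1% BSA/2.5 mM probenecid, pH 7.4. Compound preincubated 10 min, then agonist added: goby U-II 0.1 nM or peptide agonist 0.3 or 1 nM. FLIPR calcium read at 23 °C; N = 2-6.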

[3] = biological target: T2, Urotensin-2 receptor; experiment: Antagonist activity at rat urotensin 2 receptor expressed in CHOK1 cells assessed as inhibition of urotensin 2-induced intracellular calcium mobilization after 10 min by FLIPR assay
[4] = Half life in human liver microsomes; format: ADME, Microsome
[5] = biological target: T1, Urotensin-2 receptor; experiment: Antagonist activity at urotensin 2 receptor in human RMS13 cells assessed as inhibition of urotensin 2-induced intracellular calcium mobilization after 1 hr by FLIPR assay; format: functional, cell-based
Method in brief: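 Human rhabdomyosarcoma (RMS13) cells expressing endogenous UT. Inhibition of U-II-driven calcium mobilization measured by FLIPR; N = 2-6.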

[6] = Inhibition of sodium channel site 2 at 10 uM
Method in brief: (§1)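 Part of a contract panel of 50 receptors and ion channels. Each target was run as a binding assay with a reference ligand, with the test compound at 10 μM.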

[7] = test system: Aorta; experiment: Vasorelaxant activity in Wistar rat thoracic aortic ring assessed as inhibition of contraction at 100 nM
[8] = test system: Rattus norvegicus; experiment: Inhibition of ear flushing in Sprague-Dawley rat ear-flush model assessed as complete attenuation of urotensin 2-induced increase in ear pinna temperature at 10 mg/kg, iv administered 15 mins prior to urotensin 2 challenge; format: functional, organism-based; design: dose 10 mg/kg
[9] = biological target: Muscarinic acetylcholine receptor M3 (Homo sapiens) (UniProt P20309); experiment: Inhibition of human muscarinic M3 receptor at 10 uM
[10] = test system: Rattus norvegicus; experiment: Inhibition of ear flushing in Sprague-Dawley rat ear-flush model assessed as attenuation of urotensin 2-induced increase in ear pinna temperature at 3 mg/kg, iv administered 15 mins prior to urotensin 2 challenge; format: functional, organism-based; design: dose 3 mg/kg
[11] = Inhibition of alpha1 adrenergic receptor at 10 uM; method in brief: as §1
[12] = biological target: 5-hydroxytryptamine receptor 1B (Homo sapiens) (UniProt P28222); experiment: Inhibition of 5HT1B receptor at 10 uM
[13] = biological target: T3, Muscarinic acetylcholine receptor M1 (Homo sapiens) (UniProt P11229); experiment: Inhibition of human muscarinic M1 receptor at 10 uM
T3 sequence (whole entry): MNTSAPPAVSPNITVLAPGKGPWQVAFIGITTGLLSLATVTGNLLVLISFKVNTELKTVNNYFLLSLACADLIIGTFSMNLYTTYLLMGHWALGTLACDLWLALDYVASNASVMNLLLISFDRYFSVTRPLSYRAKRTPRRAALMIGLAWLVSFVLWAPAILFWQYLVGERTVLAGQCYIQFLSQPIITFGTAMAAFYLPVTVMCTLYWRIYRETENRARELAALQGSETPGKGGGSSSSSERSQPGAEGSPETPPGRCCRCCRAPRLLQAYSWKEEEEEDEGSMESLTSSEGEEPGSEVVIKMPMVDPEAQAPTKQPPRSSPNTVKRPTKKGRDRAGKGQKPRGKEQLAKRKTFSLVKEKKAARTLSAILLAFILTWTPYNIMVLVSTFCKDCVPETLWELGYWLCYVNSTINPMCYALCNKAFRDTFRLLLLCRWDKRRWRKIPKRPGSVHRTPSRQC

[14] = biological target: T4, 5-hydroxytryptamine receptor 1A (Homo sapiens) (UniProt P08908); experiment: Inhibition of human 5HT1A receptor at 10 uM
T4 sequence (whole entry): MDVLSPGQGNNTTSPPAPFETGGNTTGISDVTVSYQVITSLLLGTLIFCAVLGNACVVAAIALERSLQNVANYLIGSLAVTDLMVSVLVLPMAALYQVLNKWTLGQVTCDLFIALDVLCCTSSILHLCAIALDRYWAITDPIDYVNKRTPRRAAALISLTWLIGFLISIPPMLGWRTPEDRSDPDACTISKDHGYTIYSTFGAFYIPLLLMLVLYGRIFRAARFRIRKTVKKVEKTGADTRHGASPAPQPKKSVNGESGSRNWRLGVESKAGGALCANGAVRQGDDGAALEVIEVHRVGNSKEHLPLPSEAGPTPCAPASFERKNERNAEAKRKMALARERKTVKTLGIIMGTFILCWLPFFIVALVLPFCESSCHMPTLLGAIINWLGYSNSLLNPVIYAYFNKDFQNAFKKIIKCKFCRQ

[15] = Half life in rat; format: ADME, organism-based; details: in vivo
[16] = Oral bioavailability in rat; format: ADME, organism-based; details: in vivo

Sequence of Muscarinic acetylcholine receptor M3 (Homo sapiens) (P20309 whole entry, looked up): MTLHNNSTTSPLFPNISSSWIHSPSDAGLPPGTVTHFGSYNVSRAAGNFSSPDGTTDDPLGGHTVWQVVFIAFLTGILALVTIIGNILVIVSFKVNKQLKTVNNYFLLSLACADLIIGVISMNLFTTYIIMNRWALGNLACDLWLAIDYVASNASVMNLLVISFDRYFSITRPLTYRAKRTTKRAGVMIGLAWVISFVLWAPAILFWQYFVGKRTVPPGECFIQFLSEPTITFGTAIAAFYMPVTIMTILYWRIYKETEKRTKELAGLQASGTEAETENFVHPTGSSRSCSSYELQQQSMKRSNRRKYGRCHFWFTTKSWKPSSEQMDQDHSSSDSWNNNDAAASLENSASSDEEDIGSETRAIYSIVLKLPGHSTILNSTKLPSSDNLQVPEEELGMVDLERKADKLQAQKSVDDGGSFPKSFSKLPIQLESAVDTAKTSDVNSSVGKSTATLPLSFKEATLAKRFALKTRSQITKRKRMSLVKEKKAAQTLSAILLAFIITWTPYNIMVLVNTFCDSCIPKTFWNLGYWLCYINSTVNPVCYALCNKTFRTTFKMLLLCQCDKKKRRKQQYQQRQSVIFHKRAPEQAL
Sequence of 5-hydroxytryptamine receptor 1B (Homo sapiens) (P28222 whole entry): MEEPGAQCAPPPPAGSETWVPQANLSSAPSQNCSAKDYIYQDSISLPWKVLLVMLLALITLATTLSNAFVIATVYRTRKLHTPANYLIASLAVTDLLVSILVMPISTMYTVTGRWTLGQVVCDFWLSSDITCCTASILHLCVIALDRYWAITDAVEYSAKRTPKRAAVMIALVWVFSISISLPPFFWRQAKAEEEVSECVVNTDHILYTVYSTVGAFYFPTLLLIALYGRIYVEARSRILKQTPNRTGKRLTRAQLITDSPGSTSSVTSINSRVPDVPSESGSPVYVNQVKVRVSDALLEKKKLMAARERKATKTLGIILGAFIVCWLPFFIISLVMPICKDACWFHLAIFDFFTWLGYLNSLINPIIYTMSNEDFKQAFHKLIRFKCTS

SMILES | Ki [1] | IC50 [2] | IC50 [3] | IC50 [5] | also measured
COc1ccc([C@@H](CCCCNC(=O)OC(C)(C)C)N2C(=O)c3cccc(N4CCN([C@H](C)c5ccccc5)CC4)c3C2=O)cc1OC | > 10000 nM | 65000 nM |  |  | 
COc1ccc(CN2C(=O)c3cccc(N4CCN(Cc5c(F)cccc5F)CC4)c3C2=O)cc1OC | 310 nM |  | 1000 nM |  | half-life [4]: < 3 min
COc1ccc([C@@H](CCCNC(=O)c2cnoc2C)N2Cc3c(cccc3N3CCN([C@H](C)c4ccccc4)CC3)C2=O)cc1OC | 15 nM | 6 nM |  | 320 nM | 
CCN1CCN(c2cccc3c2[C@H]2CCC[C@H](c4ccc(OC)c(OC)c4)N2C3=O)CC1 |  |  | 14 nM |  | 
COc1ccc([C@@H](CCCNS(=O)(=O)c2ccc(Cl)s2)N2C(=O)c3cccc(N4CCN([C@H](C)c5ccccc5)CC4)c3C2=O)cc1OC |  |  | 1700 nM |  | 
COc1ccc(C(CNC(=O)OC(C)(C)C)N2C(=O)c3cccc(N4CCN([C@@H](C)c5ccccc5)CC4)c3C2=O)cc1OC (stereo not given in full) | 430 nM |  | 120 nM |  | 
COc1ccc(CN2C(=O)c3cccc(N4CCN(Cc5ccccc5)CC4)c3C2=O)cc1OC | 160 nM |  |  |  | half-life [4]: < 3 min
COc1ccc(C(CCCNS(=O)(=O)c2cccs2)N2C(=O)c3cccc(N4CCN([C@H](C)c5ccccc5)CC4)c3C2=O)cc1OC (stereo not given in full) |  |  |  | 250 nM | 
COc1ccc([C@@H](CCCN(C)S(=O)(=O)c2cccs2)N2Cc3c(cccc3N3CCN(C4CC4)CC3)C2=O)cc1OC |  |  |  | 1200 nM | 
CCN1CCN(c2cccc3c2CN([C@H](CCCNS(=O)(=O)c2cccs2)c2ccc(OC)c(OC)c2)C3=O)CC1 |  |  |  |  | inhibition [6]: 59%; inhibition at 0.1 µM [7]: 74%; Activity [8]: Active; inhibition [9]: 55%; Activity [10]: Active; inhibition [11]: 68%; inhibition [12]: 66%; inhibition [13]: 65%; inhibition [14]: 93%
COc1ccc(CN2C(=O)c3cccc(N4CCN([C@H](C)c5ccccc5)CC4)c3C2=O)cc1OC |  |  |  | 1900 nM | half-life [15]: 240 min; bioavailability [16]: 33%; half-life [4]: 29 min
Cc1cc(NC(=O)NCCN2CCC(O)(Cc3ccccc3)CC2)c2ccccc2n1 [PALOSURAN] | 41 nM | > 75000 nM |  | 320 nM | 
COc1cc(Br)c(S(=O)(=O)Nc2ccc(C(F)(F)F)c(O[C@@H]3CCN(C)C3)c2)cc1OC |  | 34 nM |  |  | inhibition at 0.1 µM [7]: 97%; Activity [8]: Active
